Key:
Type in all cases: functional, cell-based
MDA-MB-231 = test: Antiproliferative activity against human MDA-MB-231 cells measured after 72 hrs by MTT assay; conditions: MDA-MB-231, 72 h
In short: (§1)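 MTT antiproliferation assay on human breast cancer lines MDA-MB-231, SUM-159, MCF-7 and Bcap-37 and on mouse 4T1 breast cancer cells. IC50 values were taken from the MTT read-out. Adriamycin served as the positive control.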

SUM-159-PT = test: Antiproliferative activity against human SUM159 cells measured after 72 hrs by MTT assay; in short: as §1
MCF7 = test: Antiproliferative activity against human MCF7 cells measured after 72 hrs by MTT assay; conditions: MCF7, 72 h; in short: as §1
Bcap37 = test: Antiproliferative activity against human Bcap37 cells measured after 72 hrs by MTT assay; conditions: Bcap37, 72 h; in short: as §1
4T1 = test: Antiproliferative activity against mouse 4T1 cells measured after 72 hrs by MTT assay; conditions: 4T1, 72 h; in short: as §1

IC50 (MDA-MB-231) [µM]	SMILES	further results
0.46	C=C1C(=O)O[C@H]2[C@H]1CC/C(COC(=O)/C=C/c1ccccc1OC)=C\CC[C@@]1(C)O[C@@H]21	IC50 (SUM-159-PT): 0.35 µM; IC50 (MCF7): 0.42 µM; IC50 (Bcap37): 0.68 µM; IC50 (4T1): 0.52 µM
2.3	C=C1C(=O)O[C@H]2[C@H]1CC/C(COC(=O)CCc1c(OC)cccc1OC)=C\CC[C@@]1(C)O[C@@H]21	
3.55	C=C1C(=O)O[C@H]2[C@H]1CC/C(COC(=O)c1c(OC)cccc1OC)=C\CC[C@@]1(C)O[C@@H]21	
1.5	C=C1C(=O)O[C@H]2[C@H]1CC/C(COC(=O)/C=C/c1c(Br)cccc1Br)=C\CC[C@@]1(C)O[C@@H]21	
1.73	C=C1C(=O)O[C@H]2[C@H]1CC/C(COC(=O)/C=C/c1ccc(OC)cc1)=C\CC[C@@]1(C)O[C@@H]21	
1.8	C=C1C(=O)O[C@H]2[C@H]1CC/C(COC(=O)/C=C/c1ccccc1F)=C\CC[C@@]1(C)O[C@@H]21	
1.73	C=C1C(=O)O[C@H]2[C@H]1CC/C(COC(=O)/C=C/c1cccc(F)c1)=C\CC[C@@]1(C)O[C@@H]21	
> 50	COC(=O)/C=C/c1cc(OC)ccc1OC	
1.59	C=C1C(=O)O[C@H]2[C@H]1CC/C(COC(=O)/C=C/c1c(F)cccc1F)=C\CC[C@@]1(C)O[C@@H]21	
2.79	C=C1C(=O)O[C@H]2[C@H]1CC/C(COC(=O)/C=C/c1ccncc1)=C\CC[C@@]1(C)O[C@@H]21	
1.98	C=C1C(=O)O[C@H]2[C@H]1CC/C(COC(=O)/C(=C/c1cc(OC)ccc1OC)c1ccc(C(F)(F)F)cc1)=C\CC[C@@]1(C)O[C@@H]21	
5.59	C=C1C(=O)O[C@H]2[C@H]1CC/C(CO)=C\CC[C@@]1(C)O[C@@H]21	
0.74	C=C1C(=O)O[C@H]2[C@H]1CC/C(COC(=O)/C=C/c1ccccc1C(F)(F)F)=C\CC[C@@]1(C)O[C@@H]21	IC50 (SUM-159-PT): 0.85 µM; IC50 (MCF7): 2.01 µM; IC50 (Bcap37): 1.89 µM; IC50 (4T1): 1.16 µM
1.8	C=C1C(=O)O[C@H]2[C@H]1CC/C(COC(=O)/C=C/c1cccs1)=C\CC[C@@]1(C)O[C@@H]21	
1.32	C=C1C(=O)O[C@H]2[C@H]1CC/C(COC(=O)/C=C/c1ccc(F)cc1)=C\CC[C@@]1(C)O[C@@H]21	
1.87	C=C1C(=O)O[C@H]2[C@H]1CC/C(COC(=O)/C(=C/c1cc(OC)ccc1OC)c1ccc(SC)cc1)=C\CC[C@@]1(C)O[C@@H]21	
1.79	C=C1C(=O)O[C@H]2[C@H]1CC/C(COC(=O)/C=C/c1ccccc1C)=C\CC[C@@]1(C)O[C@@H]21	
1.33	C=C1C(=O)O[C@H]2[C@H]1CC/C(COC(=O)/C=C/c1ccccc1Br)=C\CC[C@@]1(C)O[C@@H]21	
1.59	C=C1C(=O)O[C@H]2[C@H]1CC/C(COC(=O)/C=C/c1c(Cl)cccc1Cl)=C\CC[C@@]1(C)O[C@@H]21	
1.02	C=C1C(=O)O[C@H]2[C@H]1CC/C(COC(=O)/C=C/c1cc(OC)c(OC)cc1OC)=C\CC[C@@]1(C)O[C@@H]21	
0.95	C=C1C(=O)O[C@H]2[C@H]1CC/C(COC(=O)/C=C/c1cc(OC)c(OC)c(OC)c1)=C\CC[C@@]1(C)O[C@@H]21	IC50 (SUM-159-PT): 0.86 µM; IC50 (MCF7): 1.39 µM; IC50 (Bcap37): 1.96 µM; IC50 (4T1): 0.63 µM

IC50 (MDA-MB-231) [µM]	SMILES	further results
1.89	C=C1C(=O)O[C@H]2[C@H]1CC/C(COC(=O)/C=C/c1ccc(O)cc1)=C\CC[C@@]1(C)O[C@@H]21	
1.87	C=C1C(=O)O[C@H]2[C@H]1CC/C(COC(=O)/C(=C/c1cc(OC)ccc1OC)c1ccc(OCC)cc1)=C\CC[C@@]1(C)O[C@@H]21	
1.93	C=C1C(=O)O[C@H]2[C@H]1CC/C(COC(=O)/C=C/c1ccc([N+](=O)[O-])cc1)=C\CC[C@@]1(C)O[C@@H]21	
2.35	C=C1C(=O)O[C@H]2[C@H]1CC/C(COC(=O)/C(C#N)=C/c1cc(OC)ccc1OC)=C\CC[C@@]1(C)O[C@@H]21	
> 20	COC(=O)/C=C/c1c(OC)cccc1OC	
1.88	C=C1C(=O)O[C@H]2[C@H]1CC/C(COC(=O)CCc1cc(OC)ccc1OC)=C\CC[C@@]1(C)O[C@@H]21	
1.96	C=C1C(=O)O[C@H]2[C@H]1CC/C(COC(=O)/C(=C/c1cc(OC)ccc1OC)c1ccc(F)cc1)=C\CC[C@@]1(C)O[C@@H]21	
2.01	C=C1C(=O)O[C@H]2[C@H]1CC/C(COC(=O)/C(=C/c1cc(OC)ccc1OC)c1ccccc1)=C\CC[C@@]1(C)O[C@@H]21	
6.8	COc1ccc(OC)c(/C=C/C(=O)OC/C2=C/CC[C@@]3(C)O[C@H]3[C@H]3OC(=O)[C@@H](C)[C@@H]3CC2)c1	
2.27	C=C1C(=O)O[C@H]2[C@H]1CC/C(COC(=O)/C=C/c1ccc(C)cc1)=C\CC[C@@]1(C)O[C@@H]21	
1.74	C=C1C(=O)O[C@H]2[C@H]1CC/C(COC(=O)/C=C/c1cccc(OC)c1OC)=C\CC[C@@]1(C)O[C@@H]21	
1.33	C=C1C(=O)O[C@H]2[C@H]1CC/C(COC(=O)/C=C/c1ccc(C(C)C)cc1)=C\CC[C@@]1(C)O[C@@H]21	
2.52	C=C1C(=O)O[C@H]2[C@H]1CC/C(COC(=O)/C=C/c1ccc(C(F)(F)F)cc1)=C\CC[C@@]1(C)O[C@@H]21	
2.02	C=C1C(=O)O[C@H]2[C@H]1CC/C(COC(=O)/C=C/c1cc(OC)cc(OC)c1)=C\CC[C@@]1(C)O[C@@H]21	
1.02	C=C1C(=O)O[C@H]2[C@H]1CC/C(COC(=O)/C=C/c1ccc(Br)cc1)=C\CC[C@@]1(C)O[C@@H]21	
1.95	C=C1C(=O)O[C@H]2[C@H]1CC/C(COC(=O)/C=C/c1ccc(OC)c(OC)c1)=C\CC[C@@]1(C)O[C@@H]21	
2.95	C=C1C(=O)O[C@H]2[C@H]1CC/C(COC(=O)/C(=C/c1cc(OC)ccc1OC)c1ccc(C)cc1)=C\CC[C@@]1(C)O[C@@H]21	
2.25	C=C1C(=O)O[C@H]2[C@H]1CC/C(COC(=O)/C(=C/c1cc(OC)ccc1OC)CC)=C\CC[C@@]1(C)O[C@@H]21	
2.25	C=C1C(=O)O[C@H]2[C@H]1CC/C(COC(=O)/C=C/c1ccco1)=C\CC[C@@]1(C)O[C@@H]21	
7.6	COc1cccc(OC)c1/C=C/C(=O)OC/C1=C/CC[C@@]2(C)O[C@H]2[C@H]2OC(=O)[C@@H](C)[C@@H]2CC1	
1.08	C=C1C(=O)O[C@H]2[C@H]1CC/C(COC(=O)/C=C/c1cccc(C)c1)=C\CC[C@@]1(C)O[C@@H]21	

IC50 (MDA-MB-231) [µM]	SMILES	further results
3.27	C=C1C(=O)O[C@H]2[C@H]1CC/C(COC(=O)/C=C/c1cccnc1)=C\CC[C@@]1(C)O[C@@H]21	
1.77	C=C1C(=O)O[C@H]2[C@H]1CC/C(COC(=O)/C=C/c1ccc(OC)c(OC)c1OC)=C\CC[C@@]1(C)O[C@@H]21	
1.42	C=C1C(=O)O[C@H]2[C@H]1CC/C(COC(=O)/C=C/c1ccccc1Cl)=C\CC[C@@]1(C)O[C@@H]21	
2.01	C=C1C(=O)O[C@H]2[C@H]1CC/C(COC(=O)/C=C/c1ccc(O)c(OC)c1)=C\CC[C@@]1(C)O[C@@H]21	
1.09	C=C1C(=O)O[C@H]2[C@H]1CC/C(COC(=O)/C=C/c1c(OC)cc(OC)cc1OC)=C\CC[C@@]1(C)O[C@@H]21	
7.53	C=C1C(=O)O[C@H]2[C@H]1CC/C(COC(=O)/C(=C/c1cc(OC)ccc1OC)CCC)=C\CC[C@@]1(C)O[C@@H]21	
1.8	C=C1C(=O)O[C@H]2[C@H]1CC/C(COC(=O)/C=C/c1ccc3c(c1)OCO3)=C\CC[C@@]1(C)O[C@@H]21	
1.8	C=C1C(=O)O[C@H]2[C@H]1CC/C(COC(=O)/C=C/c1ccc(C#N)cc1)=C\CC[C@@]1(C)O[C@@H]21	
1.76	C=C1C(=O)O[C@H]2[C@H]1CC/C(COC(=O)/C(C)=C/c1cc(OC)ccc1OC)=C\CC[C@@]1(C)O[C@@H]21	
1.22	C=C1C(=O)O[C@H]2[C@H]1CC/C(COC(=O)/C=C/c1ccc(Cl)cc1)=C\CC[C@@]1(C)O[C@@H]21	
1.15	C=C1C(=O)O[C@H]2[C@H]1CC/C(COC(=O)/C=C/c1ccc(OC(C)=O)cc1)=C\CC[C@@]1(C)O[C@@H]21	
2.02	C=C1C(=O)O[C@H]2[C@H]1CC/C(COC(=O)/C(=C/c1cc(OC)ccc1OC)c1ccc(Cl)cc1)=C\CC[C@@]1(C)O[C@@H]21	
1.84	C=C1C(=O)O[C@H]2[C@H]1CC/C(COC(=O)/C=C/c1cccc(OC)c1)=C\CC[C@@]1(C)O[C@@H]21	
2.01	C=C1C(=O)O[C@H]2[C@H]1CC/C(COC(=O)/C(=C/c1cc(OC)ccc1OC)c1ccc(Br)cc1)=C\CC[C@@]1(C)O[C@@H]21	
1.64	C=C1C(=O)O[C@H]2[C@H]1CC/C(COC(=O)/C=C/c1cccc(Br)c1)=C\CC[C@@]1(C)O[C@@H]21	
1.48	C=C1C(=O)O[C@H]2[C@H]1CC/C(COC(=O)/C=C/c1ccc3ccccc3c1)=C\CC[C@@]1(C)O[C@@H]21	
2.29	C=C1C(=O)O[C@H]2[C@H]1CC/C(COC(=O)/C=C/c1ccccn1)=C\CC[C@@]1(C)O[C@@H]21	
1.58	C=C1C(=O)O[C@H]2[C@H]1CC/C(COC(=O)/C=C/c1ccc(OCC)cc1)=C\CC[C@@]1(C)O[C@@H]21	
2.51	C=C1C(=O)O[C@H]2[C@H]1CC/C(COC(=O)/C(=C/c1cc(OC)ccc1OC)c1ccc(OC)cc1)=C\CC[C@@]1(C)O[C@@H]21	
1.78	C=C1C(=O)O[C@H]2[C@H]1CC/C(COC(=O)/C=C/c1cccc(Cl)c1)=C\CC[C@@]1(C)O[C@@H]21	
